Source: ChEMBL document CHEMBL1777755, “A new iridoid and effect on the rat aortic vascular smooth muscle cell proliferation of isolated compounds from Buddleja officinalis” (Bioorg Med Chem Lett, 2011)
Activity calls are given as the source filed them. The calls are words filed in the database; no cut-off is given here.

Key:
[1] = (§1) Antiproliferative activity against PDGF-BB-induced rat VSMC proliferation at 10 uM after 24 hrs by WST1 (CCK-8) assay; format: functional
Outline: (§2)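 Rat aortic VSMCs were seeded at 4 × 10^4 cells/well and grown 48 h in DMEM with 10% FBS. They were then held 24 h in serum-free medium with compounds (0–50 µM), then stimulated 24 h. The methods footnote gives the stimulus as 5% FBS; the figure legends give 25 ng/mL PDGF-BB. WST-1 was added at 22 h for 2 h, and OD read at 450 nm. AG1295 (1 µM) served as positive control; mean ± SD, n = 4.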

[2] = Antiproliferative activity against PDGF-BB-induced rat VSMC proliferation at 30 uM after 24 hrs by WST1 (CCK-8) assay; format: functional; outline: as §2
[3] = (§3) Antiproliferative activity against PDGF-BB-induced rat VSMC proliferation at 50 uM after 24 hrs by WST1 (CCK-8) assay; format: functional; outline: as §2
[4] = Cytotoxicity against PDGF-BB-induced rat VSMC at 50 uM
[5] = test system: VSMC; assay: Antiproliferative activity against PDGF-BB-induced rat VSMC proliferation after 24 hrs by WST1 (CCK-8) assay; format: functional; outline: as §2
[6] = test system: VSMC; assay: as §1; format: functional; outline: as §2
[7] = test system: VSMC; assay: as §3; format: functional; outline: as §2

SMILES: CO[C@H]1[C@@H]2C[C@@H]3OC[C@](O)([C@H]2[C@H](O[C@@H]2O[C@H](CO)[C@@H](O)[C@H](O)[C@H]2O)O3)[C@@H]1O [METHYLSCUTELLOSIDE]
- inhibition at 10 µM [1]: 39.1%
- inhibition at 30 µM [2]: 42%
- inhibition at 50 µM [3]: 79.6%
- Activity [4]: Non-toxic
- Activity [5]: Dose-dependent effect

SMILES: COc1ccc(-c2cc(=O)c3c(O)cc(O[C@@H]4O[C@H](CO[C@@H]5O[C@@H](C)[C@H](O)[C@@H](O)[C@H]5O)[C@@H](O)[C@H](O)[C@H]4O)cc3o2)cc1 [ACACIIN]
- Activity [6]: inactive
- inhibition at 30 µM [2]: 21.2%
- Activity [7]: Active
- Activity [4]: Non-toxic
- Activity [5]: Dose-dependent effect

SMILES: COc1cc(C(=O)O[C@@H]2C[C@](C)(O)[C@H]3[C@H](O[C@@H]4O[C@H](CO)[C@@H](O)[C@H](O)[C@H]4O)OC=C[C@H]32)ccc1O
- Activity [6]: inactive
- Activity [7]: Active
- Activity [4]: Non-toxic
- Activity [5]: Dose-dependent effect

SMILES: CO[C@@H]1C=C2[C@@H]3CC(C)(C)CC[C@]3(CO)[C@@H](O)C[C@@]2(C)[C@]2(C)CC[C@H]3[C@](C)(CO)[C@@H](O[C@@H]4O[C@H](C)[C@H](O)[C@H](O[C@@H]5O[C@H](CO)[C@@H](O[C@@H]6O[C@@H](C)[C@H](O)[C@@H](O)[C@H]6O)[C@H](O)[C@H]5O)[C@H]4O[C@@H]4O[C@H](CO)[C@@H](O)[C@H](O)[C@H]4O)CC[C@]3(C)[C@@H]12 [BUDDLEJASAPONIN IA]
- Activity [4]: Toxic

SMILES: C[C@H]1O[C@@H](O[C@H]2CC[C@@]3(C)[C@@H](CC[C@]4(C)[C@@H]3C=C[C@]35OC[C@@]6(CCC(C)(C)C[C@H]63)[C@@H](O)C[C@]54C)[C@]2(C)CO)[C@H](O)[C@@H](O[C@@H]2O[C@H](CO)[C@@H](O)[C@H](O)[C@H]2O)[C@H]1O[C@@H]1OC[C@@H](O)[C@H](O)[C@H]1O [BUDDLEJASAPONIN III]
- Activity [4]: Toxic

SMILES: OC[C@H]1O[C@@H](OCCc2ccc(O)cc2)[C@H](O)[C@@H](O)[C@@H]1O
- Activity [7]: inactive

SMILES: OC[C@H]1O[C@@H](OCCc2ccccc2)[C@H](O)[C@@H](O)[C@@H]1O
- Activity [7]: inactive

SMILES: C[C@@H]1O[C@@H](OC[C@H]2O[C@@H](Oc3cc(O)c4c(=O)cc(-c5ccc(O)cc5)oc4c3)[C@H](O)[C@@H](O)[C@@H]2O)[C@H](O)[C@H](O)[C@H]1O [ISORHOIFOLIN]
- Activity [6]: inactive
- inhibition at 30 µM [2]: 22.6%
- Activity [7]: Active
- Activity [4]: Non-toxic
- Activity [5]: Dose-dependent effect

SMILES: O=c1cc(-c2ccc(O)cc2)oc2cc(O)cc(O)c12 [APIGENIN]
- Activity [6]: inactive
- Activity [4]: Toxic

SMILES: C[C@H]1O[C@@H](O[C@H]2CC[C@@]3(C)[C@@H](CC[C@]4(C)[C@@H]3C=C[C@]35OC[C@@]6(CCC(C)(C)C[C@H]63)[C@@H](O)C[C@]54C)[C@]2(C)CO)[C@H](O[C@@H]2O[C@H](CO)[C@@H](O)[C@H](O)[C@H]2O)[C@@H](O[C@@H]2O[C@H](CO)[C@@H](O)[C@H](O)[C@H]2O)[C@H]1O [BUDDLEJASAPONIN IV]
- Activity [4]: Toxic

SMILES: CO[C@@H]1C=C2[C@@H]3CC(C)(C)CC[C@]3(OC)[C@@H](O)C[C@@]2(C)[C@]2(C)CC[C@H]3[C@](C)(CO)[C@@H](O[C@@H]4O[C@H](C)[C@H](O)[C@H](O[C@@H]5O[C@H](CO)[C@@H](O)[C@H](O)[C@H]5O)[C@H]4O[C@@H]4O[C@H](CO)[C@@H](O)[C@H](O)[C@H]4O)CC[C@]3(C)[C@@H]12 [BUDDLEJASAPONIN IVA]
- Activity [4]: Toxic

SMILES: CO[C@@H]1C=C2[C@@H]3CC(C)(C)CC[C@]3(CO)CC[C@@]2(C)[C@]2(C)CC[C@H]3[C@](C)(CO)[C@@H](O[C@@H]4O[C@H](C)[C@H](O)[C@H](O[C@@H]5O[C@H](CO)[C@@H](O[C@@H]6O[C@@H](C)[C@H](O)[C@@H](O)[C@H]6O)[C@H](O)[C@H]5O)[C@H]4O[C@@H]4O[C@H](CO)[C@@H](O)[C@H](O)[C@H]4O)CC[C@]3(C)[C@@H]12 [MIMENGOSIDE B]
- Activity [4]: Toxic

SMILES: C[C@@H]1O[C@@H](OC[C@H]2O[C@@H](OCCc3ccc(O)c(O)c3)[C@H](O)[C@@H](O[C@@H]3O[C@@H](C)[C@H](O)[C@@H](O)[C@H]3O)[C@@H]2OC(=O)/C=C/c2ccc(O)c(O)c2)[C@H](O)[C@H](O)[C@H]1O
- Activity [7]: inactive

SMILES: C[C@@H]1O[C@@H](O[C@@H]2[C@@H](O)[C@H](OCCc3ccc(O)c(O)c3)O[C@H](CO)[C@H]2O)[C@H](O)[C@H](O)[C@H]1O
- Activity [7]: inactive

SMILES: C=C[C@](C)(O)CC/C=C(\C)CO[C@@H]1O[C@H](CO)[C@@H](O)[C@H](O)[C@H]1O [BETULALBUSIDES A]
- Activity [6]: inactive
- Activity [7]: Active
- Activity [4]: Non-toxic
- Activity [5]: Dose-dependent effect

SMILES: COc1ccc(/C=C/C(=O)O[C@@H]2[C@@H](OC(C)=O)[C@@H](O)[C@H](O[C@H]3[C@@H]4C=CO[C@@H](O[C@@H]5O[C@H](CO)[C@@H](O)[C@H](O)[C@H]5O)[C@@H]4[C@@]4(CO)O[C@@H]34)O[C@H]2C)cc1 [BUDDLEJOSIDE A4]
- Activity [6]: inactive
- Activity [7]: Active
- Activity [4]: Non-toxic
- Activity [5]: Dose-dependent effect

SMILES: C[C@H]1O[C@H](O[C@@H]2[C@@H](O)[C@H](OCCc3ccc(O)c(O)c3)O[C@H](CO[C@H]3O[C@@H](CO)[C@H](O)[C@@H](O)[C@@H]3O)[C@H]2OC(=O)/C=C/c2ccc(O)c(O)c2)[C@@H](O)[C@@H](O)[C@@H]1O
- Activity [7]: inactive

SMILES: CO[C@H]1[C@@H]2C=CO[C@@H](O[C@@H]3O[C@H](CO)[C@@H](O)[C@H](O)[C@H]3O)[C@@H]2[C@@]2(CO)O[C@@H]12 [METHYLCATALPOL]
- Activity [7]: Active
- Activity [4]: Non-toxic
- Activity [5]: Dose-dependent effect

SMILES: C[C@@H]1O[C@@H](O[C@@H]2[C@@H](O)[C@H](OCCc3ccc(O)c(O)c3)O[C@H](CO)[C@H]2OC(=O)/C=C/c2ccc(O)c(O)c2)[C@H](O)[C@H](O)[C@H]1O
- Activity [7]: inactive

SMILES: C[C@@H]1O[C@@H](O[C@H]2[C@H](O)[C@@H](O)[C@H](O[C@H]3[C@@H](O)[C@@H](C)O[C@@H](O[C@H]4CC[C@@]5(C)[C@@H](CC[C@]6(C)[C@@H]5C=C[C@]57OC[C@@]8(CCC(C)(C)C[C@H]85)[C@@H](O)C[C@]76C)[C@]4(C)CO)[C@@H]3O[C@@H]3O[C@H](CO)[C@@H](O)[C@H](O)[C@H]3O)O[C@@H]2CO)[C@H](O)[C@H](O)[C@H]1O [BUDDLEJASAPONIN I]
- Activity [4]: Toxic
